Measured values pooled from the literature.
Protocols differ between the studies behind these lines.
Target: RAC-beta serine/threonine-protein kinase (AKT2, Homo sapiens, UniProt P31751)

Compound | assay | conditions | endpoint | value
CC(C)c1ccc(NC(=O)c2cccs2)c(-c2nc3ccccc3[nH]c2=O)c1 | enzyme activity, inhibitor | 1 µM | activity vs control | 102%
CNC(=O)c1cc(Oc2ccc(NC(=O)Nc3ccc(Cl)c(C(F)(F)F)c3)cc2)ccn1 | cell-free assay | 0.5 µM | remaining signal | 103%
COc1ccc2c(c1)O[C@H](c1ccc(OC)c(OC)c1)C[C@@H]2NC(=O)C1(c2ccc3c(c2)OC(F)(F)O3)CC1 | cell-free assay, competition with immobilised ligand | 1 µM | remaining binding | 96%
Cc1sc(C(=O)NC2COC2)cc1-n1cc(NC(=O)Nc2c(F)cccc2Cl)cn1 | enzyme activity, inhibitor | 10 µM | remaining activity | 88.9%
COc1cc(Nc2cnc(C#N)c(O[C@H](C)CN(C)C)n2)ncc1-c1cnn(C)c1 | enzyme activity, inhibitor, radiometric | 1 µM | remaining activity | 81%
Cc1cc(NC(=O)c2cccc3cc(-c4cccc5[nH]nc(N)c45)ccc23)ccc1F | enzyme activity, inhibitor | 0.1 µM | activity vs control | 123%
CC(C)(O)[C@H]1CC[C@H](Nc2ccc3ncc(-c4cccc(C(F)(F)F)c4)n3n2)CC1 | enzyme activity, inhibitor | 1 µM | remaining activity | 102%
Cc1ccc(C(=O)Nc2ccc(CN3CCN(C)CC3)c(C(F)(F)F)c2)cc1C#Cc1cnc2cccnn12 | enzyme activity, inhibitor | 23.5 nM | remaining activity | 95%
O=C(Nc1cc(-c2ccc(Cl)cc2)[nH]n1)C1CCCCC1 | enzyme activity, inhibitor | 10 µM | activity vs control | 75%
Nc1nc(NC2CCCCC2)sc1C(=O)c1ccccc1 | enzyme activity, inhibitor | 10 µM | remaining activity | 73%
CCC(=O)N[C@H]1CC[C@@H](C(=O)N(C)c2ccc(-c3nc4ccccc4o3)cc2)C1 | cell-free assay, competition with immobilised ligand | 1 µM | remaining binding | 89%
CN(c1ncccc1CNc1nc(Nc2ccc3c(c2)CC(=O)N3)ncc1C(F)(F)F)S(C)(=O)=O | enzyme activity, inhibitor | 1 µM | inhibition | 1.6%
Nc1nc(Nc2ccccc2)sc1C(=O)c1c(F)cccc1F | enzyme activity, inhibitor | 10 µM | remaining activity | 85%
C[C@H](c1cccc(C#N)c1)n1cc(Cl)cc(C(N)=O)c1=N | cell-free assay, competition with immobilised ligand | 1 µM | remaining binding | 100%
N#CCCc1ccc2c(c1)-c1[nH]c3ccc([N+](=O)[O-])cc3c1CC(=O)N2 | cell-free assay | 0.5 µM | remaining signal | 100%
COc1cc2ncnc(Nc3ccc(Oc4ccccc4)cc3C)c2cc1OC | enzyme activity, inhibitor | 1 µM | inhibition | 7%
Oc1cccc(-c2nc(N3CCOCC3)c3oc4ncccc4c3n2)c1 | cell-free assay | 0.5 µM | remaining signal | 99.1%
O=C(NS(=O)(=O)c1ccc(NCC2CCOCC2)c([N+](=O)[O-])c1)c1ccc(N2CCN(Cc3ccc(C(F)(F)F)cc3-c3ccc(Cl)cc3)CC2)cc1Oc1cnc2[nH]ccc2c1 | cell-free assay, competition with immobilised ligand | 1 µM | remaining binding | 100%
Nc1ncnc2occ(-c3ccc(NC(=O)Nc4cc(C(F)(F)F)ccc4F)cc3)c12 | cell-free assay, inhibitor | 20 µM | remaining signal | 95%
Cc1c(C(=O)O)cc(-c2ccc(C3CCNCC3)cc2)c2ccc(-c3ccc(C(F)(F)F)cc3)cc12 | binding, competition with immobilised ligand | 1 µM | remaining binding | 100%
C=CC(=O)Nc1cc(Nc2nccc(Nc3cc(Cl)c(F)cc3C(C)(C)O)n2)c(OC)cc1N1CC[C@@H](N(C)C)C1 | enzyme activity, inhibitor | 1 µM | inhibition | -10%
O=C(O)c1cc(-c2ccc(C3CCNCC3)cc2)c2ccc(-c3ccc(C(F)(F)F)cc3)cc2c1 | cell-free assay, competition with immobilised ligand | 1 µM | remaining binding | 95%
Cc1ccc(Nc2nccc(N(C)c3ccc4c(C)n(C)nc4c3)n2)cc1S(N)(=O)=O | enzyme activity, inhibitor | 0.5 µM | remaining activity | 107%
CC(C)(C)c1nc(-c2cccc(NS(=O)(=O)c3c(F)cccc3F)c2F)c(-c2ccnc(N)n2)s1 | enzyme activity, inhibitor, radiometric | 1 µM | remaining activity | 91%
Cc1ccc(-n2nc(C(C)(C)C)cc2NC(=O)Nc2ccc(OCCN3CCOCC3)c3ccccc23)cc1 | enzyme activity, inhibitor | 10 µM | inhibition | -15%
CNc1cccc2cc(C(=O)Nc3ccc(C(=O)O)cc3)c(=O)[nH]c12 | enzyme activity, inhibitor | 10 µM | inhibition | 3.3%
C[C@@]1(Cc2ccc(C#N)cc2)C(=O)N(c2cc(Cl)cc(Cl)c2)c2ncc(C(=O)NC3(c4nc(C5CCC5)no4)CC3)n21 | cell-free assay, competition with immobilised ligand | 1 µM | remaining binding | 100%
Oc1cccc(-c2nc(N3CCOCC3)c3oc4ncccc4c3n2)c1 | enzyme activity, inhibitor | 10 µM | remaining activity | 114%
CSc1cccnc1N1CCN(Cc2nc3ccccc3[nH]2)CC1 | cell-free assay, competition with immobilised ligand | 1 µM | remaining binding | 98%
O=C(Nc1cnn(-c2csc(C(=O)NC3COC3)c2)c1)Nc1ccccc1Cl | enzyme activity, inhibitor | 5 µM | remaining activity | 88.2%
